Data taken from ChEMBL document CHEMBL1821560, “Inhibitors of androgen receptor activation function-2 (AF2) site identified through virtual screening” (J Med Chem, 2011).
The source made the active and inactive calls. The calls are words filed in the database; no cut-off is given here.

Columns and labels:
[1] = target: T1, Androgen receptor (Homo sapiens) (UniProt P10275); assay: (§1) Displacement of SRC2-3 peptide from human AR ligand binding site expressed in Escherichia coli BL21 by AF2 FP assay
T1 sequence (whole entry): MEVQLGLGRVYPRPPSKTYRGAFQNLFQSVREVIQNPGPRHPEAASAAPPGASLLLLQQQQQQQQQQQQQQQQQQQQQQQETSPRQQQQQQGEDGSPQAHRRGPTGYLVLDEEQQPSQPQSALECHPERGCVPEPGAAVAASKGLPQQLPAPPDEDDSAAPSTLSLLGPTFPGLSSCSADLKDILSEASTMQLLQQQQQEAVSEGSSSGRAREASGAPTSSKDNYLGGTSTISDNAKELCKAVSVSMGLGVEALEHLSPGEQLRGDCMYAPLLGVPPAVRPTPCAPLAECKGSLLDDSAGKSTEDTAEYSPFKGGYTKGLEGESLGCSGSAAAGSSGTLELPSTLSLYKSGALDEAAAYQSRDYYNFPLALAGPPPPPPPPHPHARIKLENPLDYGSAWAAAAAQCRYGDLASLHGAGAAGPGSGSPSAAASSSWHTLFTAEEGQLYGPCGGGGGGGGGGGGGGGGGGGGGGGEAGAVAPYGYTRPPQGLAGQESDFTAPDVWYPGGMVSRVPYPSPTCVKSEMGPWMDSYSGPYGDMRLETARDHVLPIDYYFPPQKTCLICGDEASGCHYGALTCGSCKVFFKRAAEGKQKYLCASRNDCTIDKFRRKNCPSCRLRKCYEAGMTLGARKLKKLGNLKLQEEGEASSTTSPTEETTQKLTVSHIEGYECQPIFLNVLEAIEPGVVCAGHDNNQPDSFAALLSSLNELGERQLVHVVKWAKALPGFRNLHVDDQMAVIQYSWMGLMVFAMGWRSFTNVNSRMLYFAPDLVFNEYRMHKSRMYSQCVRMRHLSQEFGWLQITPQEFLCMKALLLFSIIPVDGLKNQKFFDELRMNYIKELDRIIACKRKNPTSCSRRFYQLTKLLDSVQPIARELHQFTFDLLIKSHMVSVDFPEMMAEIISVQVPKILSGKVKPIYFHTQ
Procedure, shortened: (§2)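 Purified AR LBD (2 μM) with FITC-SRC2-3 peptide (5 nM), compound 0–200 μM, in 25 mM HEPES pH 7.5, 50 mM NaCl, 0.01% NP-40, 2 μM DHT; 2 h incubation, FP read at ex 485/em 530 nm. Triplicate, means ± SD; IC50 by nonlinear four-parameter fit, Ki via Kenakin equation.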

Androgen receptor [2] = target: T2, Androgen receptor (Homo sapiens, UniProt P10275); assay: as §1; procedure, shortened: as §2
T2 sequence (P10275 whole entry): T1 sequence (whole entry)

[3] = target: T1, Androgen receptor (Homo sapiens); assay: (§3) Inhibition of human AR AF2 site expressed in human LNCap cells coexpressing eGFP -ARR2PB assessed as inhibition of transcriptional activity; type: cell-based
Procedure, shortened: (§4)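 LNCaP cells stably carrying eGFP under androgen-responsive ARR2PB promoter, kept 5 days in phenol-red-free RPMI 1640 with 5% CSS, then plated at 35 000 cells/well with 0.1 nM R1881 plus compound 0–100 μM; after 3 days eGFP fluorescence read (ex 485, em 535 nm).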

Androgen receptor [4] = target: T2, Androgen receptor; assay: as §3; type: cell-based; procedure, shortened: as §4
[5] = target: T3, Androgen receptor (Rattus norvegicus) (UniProt P15207); assay: Displacement of androgen from His-GST tagged rat AR hormone binding site at 10 uM assessed as decrease in fluorescence polarization
T3 sequence (whole entry): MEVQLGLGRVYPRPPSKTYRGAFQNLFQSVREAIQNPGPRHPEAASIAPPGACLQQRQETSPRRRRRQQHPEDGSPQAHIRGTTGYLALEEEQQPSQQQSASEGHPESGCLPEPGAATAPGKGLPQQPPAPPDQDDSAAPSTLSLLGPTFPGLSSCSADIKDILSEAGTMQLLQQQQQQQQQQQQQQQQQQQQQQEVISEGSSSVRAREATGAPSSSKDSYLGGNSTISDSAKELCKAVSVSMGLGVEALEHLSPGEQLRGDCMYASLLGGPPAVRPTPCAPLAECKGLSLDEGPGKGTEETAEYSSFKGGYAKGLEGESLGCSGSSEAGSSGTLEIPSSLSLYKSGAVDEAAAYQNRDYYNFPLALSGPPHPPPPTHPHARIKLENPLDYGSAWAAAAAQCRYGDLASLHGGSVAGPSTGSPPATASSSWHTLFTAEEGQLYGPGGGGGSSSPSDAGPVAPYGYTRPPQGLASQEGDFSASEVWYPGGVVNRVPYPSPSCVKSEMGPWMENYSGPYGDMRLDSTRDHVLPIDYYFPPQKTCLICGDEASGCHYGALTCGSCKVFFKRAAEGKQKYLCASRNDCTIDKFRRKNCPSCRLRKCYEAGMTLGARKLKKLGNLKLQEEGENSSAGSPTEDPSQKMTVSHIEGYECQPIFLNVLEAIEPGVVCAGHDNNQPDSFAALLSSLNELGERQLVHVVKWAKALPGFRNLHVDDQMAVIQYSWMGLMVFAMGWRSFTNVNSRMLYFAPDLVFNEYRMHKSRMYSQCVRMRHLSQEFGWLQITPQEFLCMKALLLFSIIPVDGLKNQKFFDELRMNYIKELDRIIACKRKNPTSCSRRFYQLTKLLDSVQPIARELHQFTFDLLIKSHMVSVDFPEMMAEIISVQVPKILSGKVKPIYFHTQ
Procedure, shortened: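 Hormone-site competition run with Polar Screen Androgen Receptor Competitor Green kit per manufacturer's protocol; compounds tested at 10 μM.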

LNCaP = assay: Cytotoxicity against human LNCAP cells at 50 uM assessed as cell viability after 72 hrs by MTS assay; type: functional
Procedure, shortened: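 LN-ARR2PBeGFP LNCaP cells exposed to compound for 72 h, then MTS reagent added and incubated 2 h at 37 °C in 5% CO2; absorbance read-out of proliferation/viability.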

inhibition [1]	IC50 (Androgen receptor [2]) [µM]	inhibition [3]	IC50 (Androgen receptor [4]) [µM]	inhibition [5]	SMILES	viability at 50 µM (LNCaP) [%]
Dose-dependent effect	30.6	Dose-dependent effect	18.6	inactive	Oc1ccc(C2Nc3cccc4cccc(c34)N2)cc1O	121
–	32.9	–	4.6	inactive	COc1cc(C2Nc3cccc4cccc(c34)N2)ccc1O	129
Dose-dependent effect	26	Dose-dependent effect	33.4	inactive	CC1=NN(c2ccccc2)C(=O)/C1=N\Nc1ccc(C(=O)O)c(O)c1	50.9

Second part, the compound before the results:

SMILES	inhibition [1]	IC50 (Androgen receptor [2]) [µM]	inhibition [3]	IC50 (Androgen receptor [4]) [µM]	inhibition [5]	viability at 50 µM (LNCaP) [%]
COc1ccc(C2Nc3cccc4cccc(c34)N2)cc1O	Dose-dependent effect	8.2	Dose-dependent effect	34.4	inactive	145
CCOc1cc(C2Nc3cccc4cccc(c34)N2)ccc1O	–	31.5	–	11.1	inactive	122
Oc1ccc(C2Nc3cccc4cccc(c34)N2)cc1	–	30.7	–	5.9	inactive	106
